For experiment [1], the system named is DU-145. The experiment in a line: Antiinvasive activity against human DU145 cells at 0.2 uM after 24 hrs by cell invasion assay. The experiment is classed as functional, cell-based. An outline of the steps:
(§1)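 DU145 prostate cancer cells grown at 37 °C, humidified 5% CO2, in medium with serum, 100 units/mL penicillin and 100 μg/mL streptomycin. Cells exposed to compound for 24 h, then in vitro invasiveness measured with a commercial cell invasion assay kit per the maker's protocol. Inhibition expressed relative to an untreated group.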

The subject of experiment [2] is DU-145. The experiment in a line: Cytotoxicity against human DU145 cells at 2.5 to 80 uM after 24 hrs by cell counting kit analysis. The format is functional, cell-based. An outline of the steps: (§2)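 DU145 cells cultured at 37 °C in humidified 5% CO2 with serum and penicillin/streptomycin. Cells treated with a range of compound concentrations for 24 h, then viability read with Cell Counting Kit-8 per the manufacturer. Viability expressed relative to an untreated group. Paclitaxel (0.1 μM) served as positive control.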
For orientation: Tetrazolium dyes change colour on reduction, which living cells bring about.

The test system of experiment [3] is DU-145. Nature of the experiment: Cytotoxicity against human DU145 cells at 0.25 to 8 uM after 24 hrs by cell counting kit analysis. The experiment is classed as functional, cell-based. Summed up: as §2
In experiment [4] the test system is DU-145. Nature of the experiment: Inhibition of human DU145 cells invasion at 60 uM after 24 hrs by cell invasion assay. The experiment is classed as functional. The note with it: DU-145, 24 h. Summed up: as §1
Experiment [5] concerns DU-145. Nature of the experiment: Antiinvasive activity against human DU145 cells at 15 to 60 uM after 24 hrs by cell invasion assay. The format is functional, cell-based. An outline of the steps:
as §1

In experiment [6] the test system is DU-145. The experiment in a line: Decrease in MMP9 mRNA level in human DU145 cell by RT-PCR analysis. The experiment is classed as functional, cell-based. An outline of the steps:
(§3)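 DU145 cells were exposed to compounds for 18 h. Total RNA was isolated by spin column and reverse-transcribed to cDNA. PCR used 100 ng cDNA aliquots: 94 °C for 5 min, then 32 cycles of 94 °C for 30 s, 58 °C for 30 s and 72 °C for 1 min. Products were assessed for MMP-2 and MMP-9 transcript levels.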

Experiment [7] relates to DU-145. The experiment in a line: Decrease in MMP2 mRNA level in human DU145 cell by RT-PCR analysis. The experiment is classed as functional, cell-based. An outline of the steps:
as §3

Experiment [8] concerns DU-145. Nature of the experiment: Antiinvasive activity against human DU145 cells after 24 hrs by cell invasion assay. The format is functional, cell-based. Summed up: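 DU145 cells grown with serum, 100 units/mL penicillin and 100 μg/mL streptomycin at 37 °C in humidified 5% CO2. Cells were exposed to test compounds at the indicated concentrations for 24 h. In vitro invasiveness was then measured with a commercial cell invasion kit per the manufacturer's protocol and expressed as inhibition relative to an untreated group.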

The subject of experiment [9] is DU-145. The experiment in a line: Cytotoxicity against human DU145 cells at 0.1 uM after 24 hrs by cell counting kit analysis. The format is functional. Summed up: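 DU145 cells were cultured in serum-supplemented medium with penicillin/streptomycin at 37 °C in 5% CO2. They were exposed to a range of compound concentrations for 24 h. Viability was read with the CCK-8 kit per the manufacturer's instructions and expressed as a percentage of an untreated group. Paclitaxel at 0.1 μM served as the positive control.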

Calls of active or inactive are those of the source. No cut-off for these calls is given here.

Turning to `CN1C(=O)[C@@]23Cc4ccc([N+](=O)[O-])cc4N2C(=O)[C@@]1(CO)SS3`, the outcome in the experiment with DU-145 [1] was inactive. The outcome in the experiment with DU-145 [2] and in the experiment with DU-145 [3] was Active.

With `CN1C(=O)[C@]23CC4=CC=C[C@H](O)[C@H]4N2C(=O)[C@@]1(CO)SS3`, the outcome with DU-145 [1] was inactive. The result in the experiment with DU-145 [2] and in the experiment on DU-145 [3] was Active.

In the case of `CS[C@]1(CO)C(=O)N2[C@H]3C(=CC=C[C@@H]3O)C[C@@]2(SC)C(=O)N1C` [BIS(DETHIO)BIS(METHYLTHIO)GLIOTOXIN], the inhibition at 60 µM with DU-145 [4] was 22%. Further, the outcome in the experiment on DU-145 [5] and in the experiment on DU-145 [2] was inactive.

As to `CS[C@@]1(CO)C(=O)N2c3cc([N+](=O)[O-])ccc3C[C@]2(SC)C(=O)N1C` [GLIONITRIN B], the Activity result in the experiment with DU-145 [6], in the experiment with DU-145 [7] and in the experiment with DU-145 [8] was “Dose-dependent effect” in each case. In the experiment with DU-145 [4], this molecule registered an inhibition at 60 µM of 46%. The result with DU-145 [2] was inactive.

The molecule `CC(=O)O[C@H]1C(=O)[C@@]2(C)[C@H]([C@H](OC(=O)c3ccccc3)[C@]3(O)C[C@H](OC(=O)[C@H](O)[C@@H](NC(=O)c4ccccc4)c4ccccc4)C(C)=C1C3(C)C)[C@]1(OC(C)=O)CO[C@@H]1C[C@@H]2O` [PACLITAXEL] had an Activity with DU-145 [9] of 18.9%.

By inhibition is commonly meant the drop in the measured response relative to a control, in per cent.

Source of the values: ChEMBL document CHEMBL1833799, “Glionitrin B, a cancer invasion inhibitory diketopiperazine produced by microbial coculture” (2011).
